Consider two compounds from article PMC11094418 (Clinical Cancer Research, 2024).

SMILES strings stand for the structures.

In data set [1] the test system is HCT116 KRAS-mutant colorectal cancer xenograft model. Description: HCT116 xenograft in Balb/c nude mice. It is filed as in vivo. The settings on record: 42 days. A digest of the protocol:
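Female Balb/c nude mice aged 6–9 weeks, inoculated subcutaneously with 5 million HCT116 cells and randomized at 100–150 mm3. Groups received vehicle, oral test compound (0.5% methylcellulose + 0.1% Tween80 suspension), an i.p. chemotherapy agent in saline, or the combination for 42 days. Tumor volume and body weight were measured twice weekly. Mean ± SEM, n=7–8/group.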

For data set [2], the system named is DLD1 isogenic KRAS^WT/G13D (KRAS MUT) and KRAS^WT/− (KRAS WT) colorectal cancer cells. The data set is described as follows: analysis of mitotic cells by flow cytometry. The following applies: 100 nmol/L, 24 hours, Fig. 1B. It is filed as cell-based. On the technique in general: Flow cytometry measures light scatter and fluorescence of single cells or particles in a stream.

The test system is the same in data set [3]. The data set is described as follows: proliferation assay, cell viability by CellTiterGlo. It is filed as cell-based. The settings on record: 72 hours, Fig. 1A. A general note: Cellular ATP, detected with luciferase, serves as a proxy for viable cell number.
Data set [4] can be described thus: phase Ib safety: onvansertib-related AEs. It is filed as in vivo, human. The settings on record: all dose levels. A digest of the protocol:
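Oral test compound was dose-escalated (3+3 design; 12, 15, 18 mg/m2) on days 1–5 and 15–19 of 28-day cycles. It was given with FOLFIRI and bevacizumab 5 mg/kg i.v. on days 1 and 15. Patients receiving ≥1 dose were evaluable. AEs were graded by NCI CTCAE v4.03, investigators assigned causality, and data were summarized descriptively.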

Data set [5] in a line: phase Ib pharmacokinetics, plasma, day 5 of cycle 1, LC/MS-MS. Format: in vivo, human. A digest of the protocol: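 Oral test compound was given on days 1–5 and 15–19 of 28-day cycles with FOLFIRI/bevacizumab. Blood was drawn on cycle 1 day 5 at predose and at 1, 2, 3, 4, 8, 24, 48 and 72 h postdose. Plasma drug concentrations were measured by LC/MS-MS, and pharmacokinetic parameters were calculated from these.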

The conditions of data set [6]: cited from earlier work.

In the case of `CCc1c2c(nc3ccc(OC(=O)N4CCC(N5CCCCC5)CC4)cc13)-c1cc3c(c(=O)n1C2)COC(=O)[C@]3(O)CC` [irinotecan, reference compound], the “tumor growth compared with the vehicle-treated group” value in data set [1] (intraperitoneally, 5 mg/kg, twice a week) is “significantly reduced tumor growth”.

Consider `CN1CCN(c2ccc(OC(F)(F)F)c(Nc3ncc4c(n3)-c3c(c(C(N)=O)nn3CCO)CC4)c2)CC1` [onvansertib], for which, in data set [2], the “mitotic arrest in DLD1 KRAS MUT cells compared with KRAS WT cells” value is “increased”. Also, the “tumor growth compared with the vehicle-treated group” value in data set [1] (oral, 45 mg/kg, daily) was “significantly reduced tumor growth”. Besides, in data set [3], the “cell death in DLD1 KRAS MUT cells compared with KRAS WT cells” value is “increased”. Moreover, in data set [4], the “G3/G4 neutropenia, patients” value is reported as 28%; the “diarrhea, patients” value was found to be 50%; the “fatigue, patients” value is listed as 44%; the “nausea, patients” value was found to be 50%. For the same compound, in data set [4], the “number of onvansertib-related G3 or G4 AEs” value stood at 15 and the “vomiting, patients” value is on record as 22%. Also, in data set [5] (12 mg/m^2, mean ± SD), the “AUC0–24” value is given as 2,020 ± 880 ng/mL.hours; the Cmax (as a rule, the maximum level reached in the sampled fluid or tissue) is recorded as 163 ± 82 ng/mL; the Tmax (commonly the time at which the peak concentration occurs) amounted to 5.29 ± 8.32 h; the t1/2 is 13.8 ± 2.1 h. Moreover, in data set [5] (15 mg/m^2, mean ± SD), the “AUC0–24” value is listed as 1,520 ± 650 ng/mL.hours, the Cmax came to 169 ± 64 ng/mL, the Tmax came to 1.80 ± 0.84 h and the t1/2 worked out at 13.9 ± 4.3 h. Moreover, in data set [5] (18 mg/m^2, mean ± SD), the “AUC0–24” value is given as 2,290 ± 730 ng/mL.hours, the Cmax is listed as 191 ± 25 ng/mL, the Tmax was 2.40 ± 1.20 h and the t1/2 is 13.8 ± 2.3 h. Moreover, the “terminal half-life in plasma” value in data set [5] (all dose levels) is reported as “around 14 hours”. Moreover, the human half-life entry in data set [6] (oral) is on record as “approximately 24 hours”. For the same compound, the “dose-limiting toxicities (DLT)” value in data set [6] (single agent, 6, 12, and 24 mg/m^2/day for 5 out of 21 days) was “no dose-limiting toxicities”.
